System: MS2 coat protein
Experiment: apparent Kd, MS2 coat protein; higher = weaker binding; RNA-MaP array; FMN 200 µM where present
Procedure, shortened: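 Each design was made on Illumina sequencing-chip clusters by stalled E. coli RNA polymerase and titrated with SNAP-549-labelled MS2 coat protein from 0.7 or 1.5 nM, doubling to 3 µM, in the absence and then the presence of constant ligand. The buffer was 100 mM Tris-HCl pH 7.5, 80 mM KCl, 4 mM MgCl2, BSA, DTT, yeast tRNA and Tween-20. The apparent Kd is the median of filtered per-cluster fits of binding curves, with green signal normalised to red-channel RNA signal and control-cluster median Fmax.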

[1] = designed as: OFF switch for flavin mononucleotide, no ligand
[2] = ligand present: flavin mononucleotide, designed as: OFF switch for flavin mononucleotide
[3] = designed as: ON switch for flavin mononucleotide, no ligand
[4] = ligand present: flavin mononucleotide, designed as: ON switch for flavin mononucleotide

Sequence | apparent Kd [1] [nM] | apparent Kd [2] [nM] | apparent Kd [3] [nM] | apparent Kd [4] [nM]
ACAGGUUAAGGAUAUACAUGAGGAUCACCCAUGUCGAGUAUCUUGUCAUGCCGCCCAUGUAGAAGGUAACAUGG | 13.5 | 17 | – | –
UGUGCAGAAGGAUAUGCGUAAGCUCGGUGACGAGCAGGUCUACAUGAGGAUCACCCAUGUAGAAGGUCUGUACU | 16.8 | 17.9 | – | –
AAUAUAGAGCUGGUCUCAUAAUAAACAUGAGGAUCACCCAUGUAGGAUAUCAGCACGAUAAGUGCUGAGAAGGACAUCCAGCUC | 21.4 | 47 | – | –
CUUUUGUGAGGAUAUCAGUAGUAAAAAAAUUAAAUUACUACUGAGAAGGCACAUGAGGAUCACCCAUGUUCCUC | 39.1 | 262 | – | –
ACCUCACAUGAGGAUCACCCAUGUCAGGAUAUCUAAUGUAGUAGCGUUCCCGACGCUAAGAGAAGGGACAUUAA | 15.9 | 22 | – | –
CUCAUGUGAGGAUAUCAGUAGUAAAAAAAAAAAAUUACUACUGAGAAGGCACAUGAGGAUCACCCAUGUGACUU | 34.8 | 30.6 | – | –
GUAGCUUCAUUUAUACAUGAGGAUCACCCAUGUUACAUGGGUAAGGAUAUUGAUGUUAUGAUUAUCAAGAAGGUACUAUGCUAC | – | – | 663 | 39.6
GUGGUACAUGAGGAUCACCCAUGUCAGGAUAUCGUGUGUUUUUUUUCGGCCGCGCGCGCGAGAAGGGACGUCUU | 21.6 | 21.6 | – | –
UGUCCGAGCAGAGGAUAUUACAUGAGGAUCACCCAUGUAUGAACCAAUAGCUGGAAACAGCAAUGUAAGAAGGCUGCUCCGACA | 12.2 | 155 | – | –
AAGGUGUAAGGAUAUGCUGCUCGUCACUUGCGUGAUGAGUAGCAGAAGGUACAUGAGGAUCACCCAUGUAAAGA | 32.5 | 38.2 | – | –
UGUGCGUUGAUCUUCGAUCGUUGUACAUGAGGAUCACCCAUGUAGGAUAUUCUAAGACGCAGAUAGGAGAAGGACAUUGGUUUU | 10.1 | 17.6 | – | –
CGAGUGUAAGGAUAUUCGGCGCCAGGGAACAACCUAGCGUAGAAGAAGGUACAUGAGGAUCACCCAUGUGGUUA | 269 | 22.4 | – | –
GGCAGCGGACAAGGAUAUAAGACGCAGACCAAAUUAGAAGGUGUCAUCUGGCAAUGCGAAAGCAGACAUGAGGAUCACCCAUGU | – | – | 68.8 | 61.7
UGGCUACAUGAGGAUCACCCAUGUCAGGAUAUGCCGUUGGAUUGACUUCGUCGUUCGGGUAGAAGGGACUGCGU | 43.3 | 54.9 | – | –
AUUGUUAAGGUAGGAUAUAGUAAAAUGAUUUAGUUAGAAGGAUCUCACAUGAGGAUCACCCAUGUAAGAGGAUCACCCAUGUAU | 11.1 | 9.45 | – | –
CGUGACUCAGGAUAUCUAUAGUAUCACAUGAGGAUCACCCAUGUCCAGCGAAAGCUGGAGGGAGAAGGGAGUCACG | 266 | 53.9 | – | –
AGCUACGUUUCGUAGCAGUGUCAUCGAGAAGGCUCAUUAACAUGAGGAUCACCCAUGUAUUCAUGGGAGGAUAUCGAUGAUACA | – | – | 131 | 9.22
AAAAGCAUCCAGUAUCAAAAUACAUGAGGAUCACCCAUGUAGCAGGAUAUCAACGUUCCCGACGGUGAGAAGGGCUAUAUGUUG | 7.47 | 9.26 | – | –
GCAUCGCAUGUCAGGAUAUGCUGUACCUUGGUACAGCAGAAGGGACAUGAGGAUCACCCAUGUGCCUAUGAUGC | 39.7 | 353 | – | –
GUACAUACAAAGUUACAUGAGGAUCACCCAUGUUUAUUGGGAAGAAGGGUAACAUUAUUAAAUAUAUAGGAUAUUUCACAAUUG | – | – | 546 | 283
UUGGACGUCGUAGGAUAUGUAGGAUAUUCCUACAUGAGGAUCACCCAUGUUGCCAUGGAAGAAGGACAGAAGGACGAUGUCCAU | – | – | 253 | 4.48
AGAUCCUGAGUCAGGAUAUAGAGACGGUAGUCGGGCUAGAAGGGACAUGAGGAUCACCCAUGUGGGUUCUUGCC | 10.7 | 13.1 | – | –
AAUAUGUUAGGAUAUGCUGCUCGUCACAAAAGUGAUGAGUAGCAGAAGGGACAUGAGGAUCACCCAUGUAAAGA | 36.6 | 29.6 | – | –
AAAUAAAUUAGCAUGAUAUCUUCACAUGAGGAUCACCCAUGUCAGGAUAUUUGUCCUAAAAGGACAGAGAAGGGACAUGCUAUA | 5.78 | 7.76 | – | –
AUGGAUAUCACAGGAUAUGCUAUGGAUACCAUAGCAGAAGGGUGAUCCAUCCUAUGUGAGCACAUGAGGAUCACCCAUGUGUCC | – | – | 123 | 23.1
GUUAUGUGAGGAUAUAUGUAGGAAACUACAUUAAGGGUAUCACAUGAGGAUCACCCAUGUAGAAGGCGCGUAGC | 298 | 349 | – | –
AAAACGUGAGGAUAUGCACCAACCAAGGUUUUUCGGGUACGACAUGAGGAUCACCCAUGUAGAAGGCACGCAAA | 26.4 | 32 | – | –
AAAUAAACUACCAAAAUAUCCUCACAUGAGGAUCACCCAUGUCAGGAUAUUUGUCCUAAAAGGACAGAGAAGGGACGUGGUAGA | 5.63 | 10.7 | – | –

Source: the EternaBench riboswitch data
